# TRPC4 PAM = positive allosteric modulators of TRPC4, primary screen, cell-based, mouse TRPC4beta, HEK293 mu-opioid, Fluo-4 calcium. Short transient receptor potential channel 4 (Mus musculus), Q9QUQ5. actives 0.42% (n = 310,000). DAMGO EC20, Fluo-4 Ca2+ flux; hits give high values. B-score at 10 µM. AID 2227, 2009;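 active = B-score of calcium response area above 5 SD of library B-scores, with initial fluorescence ratio within 5 SD of library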;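 note: B-score of integrated fluorescence ratio over time as area under calcium response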
# TRPC6 activator = mouse TRPC6 channel activators, primary screen, cell-based, HEK293, membrane potential dye. HEK293-TRPC6 membrane potential dye fluorescence; hits give high values. B-score at 10 µM. actives 0.13% (n = 310,000);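 active = B-score of the integrated fluorescence ratio above library mean plus 3 SD, and starting fluorescence ratio within library mean plus 5 SD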;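 note: higher score means more depolarization so channel activation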
# TRPC4 block = inhibitors of mouse TRPC4 channel, primary screen, Fluo4 calcium, HEK293 TRPC4beta/mu-opioid cells; Short transient receptor potential channel 4 (Mus musculus), Q9QUQ5; DAMGO-evoked Fluo4 calcium flux; hits give low values; B-score at 10 µM; actives 0.39% (n = 300,000);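 active = B-score over 3 SD under the library average, no early fluorescence shift, positive overall ratio signal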
#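 Material: HEK293 cells with stable TRPC4beta plus mu-opioid receptor expression / Probe or stimulus: DAMGO in two steps, submaximal then maximal / Compound: single concentration per test compound / Technique: kinetic Fluo4 fluorescence imaging of calcium influx / Read-out: per-well B score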
# TRPC4 act = activators of mouse TRPC4 channel, primary screen, Fluo4 calcium, HEK293 TRPC4beta/mu-opioid cells | AID 2237, 2010 | actives 0.49% (n = 310,000) | Short transient receptor potential channel 4 (Mus musculus), Q9QUQ5 | B-score at 10 µM | Fluo4 calcium fluorescence; hits give high values;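 active = B-score above 5 SD of library B-scores, and initial fluorescence ratio not above library mean plus 5 SD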;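 note: positive B-score marks a calcium rise read as TRPC4 activation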
#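 Material: HEK293 stable line with TRPC4beta plus mu-opioid receptor; technique: Fluo4 calcium-sensitive dye fluorescence, kinetic, 1 Hz baseline; timing: Fluo4 dye loading 45 min at room temperature, 110 s recording; controls: assay buffer as low control, maximal DAMGO as high control; read-out: integrated baseline-normalised fluorescence ratio, converted to per-well B score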
# TRPC6 inh = mouse TRPC6 channel inhibitors, primary screen, cell-based, HEK293, membrane potential dye. Short transient receptor potential channel 6 (Mus musculus), Q61143. ACh-evoked depolarization; hits give low values. B-score at 10 µM. actives 1.1% (n = 310,000). AID 2553, 2010;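 active = B-score under library mean minus 3 SD, initial fluorescence not abnormally high, positive integrated signal ratio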;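 note: B-score derived from integrated fluorescence ratio over the kinetic read; more negative B-score means stronger inhibition of depolarization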
# Numbers without * were called inactive; i = inactive. This is a sample that favours compounds with a hit; in the whole collection about 2.3% have one here.
SMILES,TRPC4 PAM,TRPC6 activator,TRPC4 block,TRPC4 act,TRPC6 inh
Cc1cc(C)n(-c2ccc(S(=O)(=O)N3CCCC3)cc2[N+](=O)[O-])n1,i,i,i,i,i
CCOC(=O)c1c(C)n(C)c2ccc(OCC(O)CNCCc3ccccc3)cc12 (stereo unspecified),21*,i,i,i,i
O=[N+]([O-])c1ccc2c(c1)/C(=N\O)c1ccccc1-2,i,i,i,i,i
CN1CCN(NC(=O)CN(C)S(=O)(=O)c2cc(Cl)ccc2Cl)CC1,i,i,i,84*,i
CCCCn1c(N)c(N(CCOC)C(=O)COC(=O)C(C)Oc2ccc(Cl)cc2)c(=O)[nH]c1=O (stereo unspecified),i,i,i,i,i
COc1ccc(OC)c(S(=O)(=O)Nc2c(NC3CCCCC3)c3ccccc3oc2=O)c1,i,i,i,i,i
CCc1ccccc1NC(=O)CNC(=O)c1ccc(-n2cncn2)c([N+](=O)[O-])c1,i,i,i,i,i
CSc1ncc(C(=O)Nc2ccc(Br)cn2)c(C)n1,i,i,i,i,i
CC[n+]1c(/C=C/N(C)c2ccccc2)oc2ccc(F)cc21,i,i,i,i,i
Cc1ccsc1/C=C/C1=Cc2c(sc(NC(=O)CSc3n[nH]c(N)n3)c2C#N)C(C)(C)C1,90*,i,i,i,i
CCN(Cc1ccccc1)S(=O)(=O)c1ccc(C(=O)N(CCCN(C)C)c2nc3ccc(F)cc3s2)cc1,i,i,i,63*,i
CCCN(CCC)CCCNC(=O)CS(=O)Cc1nc(-c2ccc(OC)c(OC)c2)oc1C (stereo unspecified),i,i,i,64*,i
O=C(Nc1cccc2ncccc12)c1cccc(Br)c1,14*,i,i,i,i
CCOC(=O)c1c(NC(=O)COC(=O)c2ccc(O)cc2)sc(C(=O)N(C)C)c1C,i,i,i,i,i
CCCN1CN(Cc2ccco2)c2nc3ccccc3n2C1,i,i,-6*,i,i
COc1ccc(CCNC(=O)C2CCN(C(=O)c3ccc(F)cc3)CC2)cc1,i,i,i,i,i
Cc1cccn2c(=O)c3cc(S(=O)(=O)c4ccccc4)c(=N)n(Cc4ccco4)c3nc12,10*,i,i,i,i
O=C(CCCN=C1NS(=O)(=O)c2ccccc21)OCC(=O)c1ccc(F)cc1,i,i,i,48*,i
C=CCSc1nc2c(c(=O)[nH]c(=O)n2C)n1C/C=C(/C)Cl,i,i,-7*,i,i
COc1ccc(/C=C2\CCCC3C2=NN(C(=O)CSc2n[nH]c(N)n2)C3c2ccc(OC)cc2)cc1 (stereo unspecified),12*,i,i,i,i
O=C1COc2ccc(S(=O)(=O)N3CCCC3)cc2N1,i,i,i,i,i
CCCC1=C(C(=O)OCC)C(c2cc(Cl)cc(OC)c2OCC(=O)OCC)NC(=O)N1 (stereo unspecified),22*,i,i,i,i
CCOC(=O)C1(CC2CCCCO2)CCN(Cc2cc3ccccc3[nH]2)CC1 (stereo unspecified),i,i,i,273*,i
N=C(N)SCc1cn(-c2ccccc2)nc1-c1ccc(Br)cc1,i,i,i,71*,i
NC(=O)CSc1nc2ccccc2c(=O)n1CCc1ccccc1,i,i,i,i,i
OCCC1CN(Cc2ccccc2-c2ccco2)CCN1Cc1ccccc1 (stereo unspecified),i,i,i,113*,i
COc1cc(Cl)c(NS(=O)(=O)c2cc3[nH]c(=O)c(=O)[nH]c3cc2C)c(OC)c1,i,i,i,i,i
COc1ccc(C(=O)NC(=S)NNC(=O)c2cccc(C)c2)cc1,i,i,i,214*,i
